According to paper PMC9283305 (Nitric oxide : biology and chemistry, 2022):
Substitutions are numbered along the chain they refer to. Numbers in names are those of the source. Like-named read-outs stand apart in the source and are kept apart here.

B1: H81A: human cytoglobin distal histidine His81(E7) to Ala mutant (protein, UniProt Q8WWM9 1-190, looked up, variant H81A)
Cytoglobin: MEKVPGEMEIERRERSEELSEAERKAVQAMWARLYANCEDVGVAILVRFFVNFPSAKQYFSQFKHMEDPLEMERSPQLRKAACRVMGALNTVVENLHDPDKVSSVLALVGKAHALKHKVEPVYFKILSGVILEVVAEEFASDFPPETQRAWAKLRGLIYSHVTAAYKEVGWVQQVPNATTPPATLPSSGP
B2: zebrafish Cygb1: zebrafish cytoglobin 1, a five-coordinate native globin (protein, UniProt Q8UUR3 1-174, looked up)
Cytoglobin-1: MEGDGGVQLTQSPDSLTEEDVCVIQDTWKPVYAERDNAGVAVLVRFFTNFPSAKQYFEHFRELQDPAEMQQNAQLKEHGQRVLNALNTLVENLRDADKLNTIFNQMGKSHALRHKVDPVYFKILAGVILEVLVEAFPQCFSPAEVQSSWSKLMGILYWQMNRVYAEVGWENSKK
B3: R84E: human cytoglobin surface mutant Arg84 to Glu (protein, UniProt Q8WWM9 1-190, looked up, variant R84E)
Cytoglobin: B1 Cytoglobin with A81H, R84E
B4: Cytoglobin Wild-type: wild-type (WT) human Cygb protein, His-tagged, recombinantly expressed (protein, UniProt Q8WWM9 1-190, looked up)
Cytoglobin: B1 Cytoglobin with A81H
modifications: His-tag
B5: H81L: human cytoglobin distal histidine His81(E7) to Leu mutant (protein, UniProt Q8WWM9 1-190, looked up, variant H81L)
Cytoglobin: B1 Cytoglobin with A81L
B6: V105Y: human cytoglobin hydrophobic surface patch mutant Val105 to Tyr (protein, UniProt Q8WWM9 1-190, looked up, variant V105Y)
Cytoglobin: B1 Cytoglobin with A81H, V105Y
B7: H81Q: human cytoglobin distal histidine His81(E7) to Gln mutant (protein, UniProt Q8WWM9 1-190, looked up, variant H81Q)
Cytoglobin: B1 Cytoglobin with A81Q
B8: L108Q: human cytoglobin hydrophobic surface patch mutant Leu108 to Gln (protein, UniProt Q8WWM9 1-190, looked up, variant L108Q)
Cytoglobin: B1 Cytoglobin with A81H, L108Q
B9: K116E: human cytoglobin surface mutant Lys116 to Glu (protein, UniProt Q8WWM9 1-190, looked up, variant K116E)
Cytoglobin: B1 Cytoglobin with A81H, K116E
B10: Neuroglobin Wild-type: wild-type human neuroglobin (protein, UniProt Q9NPG2 1-151, looked up)
Neuroglobin: MERPEPELIRQSWRAVSRSPLEHGTVLFARLFALEPDLLPLFQYNCRQFSSPEDCLSSPEFLDHIRKVMLVIDAAVTNVEDLSSLEEYLASLGRKHRAVGVKLSSFSTVGESLLYMLEKCLGPAFTPATRAAWSQLYGAVVQAMSRGWDGE
B11: Neuroglobin H64A: human neuroglobin distal histidine His64(E7) to Ala mutant (protein, UniProt Q9NPG2 1-151, looked up, variant H64A)
Neuroglobin: B10 Neuroglobin with H64A
B12: Neuroglobin H64Q: human neuroglobin distal histidine His64(E7) to Gln mutant (protein, UniProt Q9NPG2 1-151, looked up, variant H64Q)
Neuroglobin: B10 Neuroglobin with H64Q
B13: Neuroglobin H64L: His-tagged neuroglobin distal histidine His64(E7) to Leu mutant (protein, UniProt Q9NPG2 1-151, looked up, variant H64L)
Neuroglobin: B10 Neuroglobin with H64L
B14: H81W: human cytoglobin distal histidine His81(E7) to Trp mutant (protein, UniProt Q8WWM9 1-190, looked up, variant H81W)
Cytoglobin: B1 Cytoglobin with A81W
B15: Neuroglobin H64W: human neuroglobin distal histidine His64(E7) to Trp mutant (protein, UniProt Q9NPG2 1-151, looked up, variant H64W)
Neuroglobin: B10 Neuroglobin with H64W
B16: T91D: human cytoglobin mutant Thr91 to Asp (protein, UniProt Q8WWM9 1-190, looked up, variant T91D)
Cytoglobin: B1 Cytoglobin with A81H, T91D

Columns and labels:
[1] = Autoxidation of the ferrous-dioxygen; format: biochemical, human
Procedure, shortened: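 Human Cygb WT and mutants were His-tagged, expressed in SoluBL21 cells and purified on Ni-NTA. Fe(II)-O2 was formed by excess dithionite reduction, then G25 gel filtration in aerobic buffer, mixed with prewarmed buffer at 37 °C and followed spectrally for 30–60 min. For two surface mutants, deoxy protein was made in a glovebox, desalted anaerobically and mixed 4:1 with O2-saturated buffer; read at 1 spectrum/s for 1000 s. At least triplicate; mean ± SD.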

[2] = Nitrite reduction to NO by ferrous globins in the presence of excess dithionite; format: biochemical, human; conditions: for Nitrite reductase reaction rate constant: 37°C, 100 mM sodium phosphate, pH 7.4, excess dithionite
Procedure, shortened: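 Ran in 100 mM sodium phosphate, pH 7.4, 37 °C, with 2.5 mM dithionite to keep heme ferrous and remove O2. Globin (2–10 μM) was mixed with nitrite, typically 1–10 mM, or 250 μM–2 mM for distal-His mutants. Spectra were read over 350–700 nm and fit single-exponential; rate constants came from the nitrite series. At least triplicate, with ≥2 protein batches; mean ± SD.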

[3] = cited from earlier work
[4] = Imidazole binding to ferric cytoglobin by UV-Vis difference spectroscopy; design: species or system human; conditions: read-out: Imidazole KD; ferric protein
Procedure, shortened: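 Ferric globin (5–15 μM) was titrated with imidazole stocks (1–100 mM) to about 100–15000 μM final. Buffer was 100 mM sodium phosphate, pH 7.4, at 25 °C. UV-Vis difference spectra were taken, and the max–min absorbance difference was plotted against ligand. KD came from a 1:1 quadratic binding fit. At least triplicate, with ≥2 protein batches; mean ± SD.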

[5] = 37°C, 100 mM sodium phosphate, pH 7.4; cited from earlier work
[6] = cited from earlier work; for Nitrite reductase reaction rate constant: 37°C, 100 mM sodium phosphate, pH 7.4
Oleic acid = format: binding, human
Procedure, shortened: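 Oleate was titrated into ferric distal-His mutant globins with imidazole present: 250 μM, or a series of imidazole levels. Difference spectra were taken by subtracting the initial spectrum. The absorbance difference at the wavelength of largest change was fit against oleate concentration to give an apparent KD. Buffer was 100 mM sodium phosphate, pH 7.4, 25 °C.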

[7] = 37°C, 100 mM sodium phosphate, pH 7.4
[8] = 37°C, 100 mM sodium phosphate, pH 7.4, decay fit to a two-exponential equation

Molecule | Autoxidation rate [1, 7] [min⁻¹] | Nitrite reductase reaction rate constant [2] [M⁻¹ s⁻¹] | Autoxidation rate [5] | Nitrite reductase reaction rate constant [6] | also measured
B1 | 0.094 ± 0.038 | 1100 ± 100 | – | – | Nitrite reductase reaction rate constant ([2]; listed as His81Ala): up to 1100 M^−1s^−1; Fold increase in nitrite reduction rate constant versus Cygb WT [2]: up to 1000 fold
B2 | – | – | – | – | Lipid binding [3]: do not show appreciable lipid binding
B3 | – | 0.90 ± 0.30 | – | – | Autoxidation rate constant for the fast phase [1, 8]: 2.362 ± 0.359^c min^−1; Autoxidation rate constant for the slower phase [1, 8]: 0.303 ± 0.037 min⁻¹; Share of the autoxidation decay accounted for by the fast phase ([1]; 37°C, 100 mM sodium phosphate, pH 7.4, two-exponential fit): 73 ± 12%; Fold increase in autoxidation rate constant as compared to WT ([1]; versus WT cytoglobin): roughly 10 fold
B4 | – | – | 0.270 ± 0.020^a min^−1 | 1.14 ± 0.07^e M^−1s^−1 | Kd [4]: ~1000 µM; Nitrite reduction rate ([6]; in the presence of the intramolecular disulfide bond): 32.3 M⁻¹ s⁻¹; Binding to lipids ([3]; Cygb with the reduced thiols): little or no binding; Kd ([3]; read-out: KD for lipids such as oleic acid and cardiolipin): ~1 µM
B5 | 0.314 ± 0.043 | 76 ± 16 | – | – | Nitrite reduction rate relative to Ngb H64L ([2]; relative to the Ngb H64L rate): about 25%; Fold increase in oleic acid KD versus WT (Oleic acid; versus Cygb WT): 4 fold
B6 | 0.107 ± 0.018 | 3.76 ± 0.85 | – | – | Fold increase in nitrite reduction rate constant versus Cygb WT [2]: 3 fold
B7 | 0.019 ± 0.005 | 210 ± 44 | – | – | Change of oleic acid binding (apparent KD) in the presence of imidazole (Oleic acid; several saturating concentrations of imidazole (Figure 5)): slight upwards trend
B8 | 0.116 ± 0.051 | 0.66 ± 0.18 | – | – | –
B9 | 0.366 ± 0.057 | 0.65 ± 0.14 | – | – | –
B10 | – | – | 0.23 ± 0.03^b min^−1 | 0.52 ± 0.19^d M^−1s^−1 | –
B11 | – | – | 0.066 ± 0.005^b min^−1 | 1120 ± 140^d M^−1s^−1 | –
B12 | – | – | 0.010 ± 0.002^b min^−1 | 387 ± 21^d M^−1s^−1 | –
B13 | 0.010 ± 0.004 | 302 ± 55 | – | – | –
B14 | 0.135 ± 0.034 | 10.7 ± 2.1 | – | – | –
B15 | – | – | 0.076 ± 0.006^b min^−1 | 7.6 ± 1.3^d M^−1s^−1 | –
B16 | 0.062 ± 0.005 | 1.24 ± 0.18 | – | – | –
